Molecules are shown by their SMILES.

The target in experiment [1] is Nitric oxide synthase, inducible (Homo sapiens) (UniProt P35228). Put plainly: Inhibition of human iNOS expressed in insect Sf9 cells assessed as residual activity at 100 uM by Griess assay relative to control. An outline of the steps: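 Human iNOS made in Sf9 cells, incubated at 37 °C for 20 min in 50 mM triethanolamine pH 7.5 with 1 mM Mg2+, FAD/FMN 5 µM each, 0.5 mM NADPH, 10 µM H4B, CaM and 1 mM L-arginine. Compound 100 µM final. NADPH cleared with lactate dehydrogenase/pyruvate before Griess reaction (543 nm). Residual activity relative to 1% DMSO control; mean of 5 experiments.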

Experiment [2] concerns the target T1, Nitric oxide synthase 3 (Homo sapiens) (UniProt P29474).
T1 sequence (whole entry): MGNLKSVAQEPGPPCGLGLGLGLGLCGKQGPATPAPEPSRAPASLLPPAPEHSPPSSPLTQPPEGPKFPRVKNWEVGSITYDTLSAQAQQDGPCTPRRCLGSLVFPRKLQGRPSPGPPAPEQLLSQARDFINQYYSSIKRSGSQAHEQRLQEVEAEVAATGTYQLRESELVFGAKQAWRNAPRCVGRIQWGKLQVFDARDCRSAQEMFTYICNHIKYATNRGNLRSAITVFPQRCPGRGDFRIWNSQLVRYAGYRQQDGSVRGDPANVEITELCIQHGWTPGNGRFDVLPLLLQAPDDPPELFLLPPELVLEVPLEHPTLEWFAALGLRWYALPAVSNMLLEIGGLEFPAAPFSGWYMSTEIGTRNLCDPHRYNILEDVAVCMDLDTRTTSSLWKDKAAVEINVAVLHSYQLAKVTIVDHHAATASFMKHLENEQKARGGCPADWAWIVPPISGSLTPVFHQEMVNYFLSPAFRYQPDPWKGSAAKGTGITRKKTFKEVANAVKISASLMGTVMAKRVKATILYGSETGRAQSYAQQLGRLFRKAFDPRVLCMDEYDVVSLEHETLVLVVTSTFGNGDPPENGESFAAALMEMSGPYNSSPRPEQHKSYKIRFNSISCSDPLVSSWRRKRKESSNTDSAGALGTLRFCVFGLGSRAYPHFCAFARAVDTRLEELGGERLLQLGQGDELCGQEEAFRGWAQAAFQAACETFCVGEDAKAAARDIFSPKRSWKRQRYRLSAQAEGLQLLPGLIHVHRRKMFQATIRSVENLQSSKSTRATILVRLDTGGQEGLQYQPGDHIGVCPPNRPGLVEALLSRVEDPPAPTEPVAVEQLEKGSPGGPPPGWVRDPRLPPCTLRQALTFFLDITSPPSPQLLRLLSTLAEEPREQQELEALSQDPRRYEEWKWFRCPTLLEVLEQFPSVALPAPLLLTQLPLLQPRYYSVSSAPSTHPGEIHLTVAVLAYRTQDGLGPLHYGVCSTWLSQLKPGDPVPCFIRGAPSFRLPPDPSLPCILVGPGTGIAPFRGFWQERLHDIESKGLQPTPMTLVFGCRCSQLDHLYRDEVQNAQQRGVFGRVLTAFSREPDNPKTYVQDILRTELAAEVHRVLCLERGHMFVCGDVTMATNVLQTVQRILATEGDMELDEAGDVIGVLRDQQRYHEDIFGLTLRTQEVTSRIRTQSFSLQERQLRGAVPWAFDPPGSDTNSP
Kind of experiment: Inhibition of human eNOS assessed as residual activity at 100 uM by Griess assay relative to control. The procedure, abridged: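 Human eNOS expressed in Pichia pastoris. Incubated 20 min at 37 °C in triethanolamine pH 7.5 with 0.5 mM Ca2+, CaM, H4B 10 µM, FAD/FMN 5 µM, NADPH 0.5 mM, L-arginine 1 mM and compound at 100 µM final. Nitrite read by Griess (543 nm) after LDH/pyruvate NADPH removal; % of 1% DMSO control from 5 experiments.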

In experiment [3] the target is Nitric oxide synthase 1 (Rattus norvegicus) (UniProt P29476). Kind of experiment: Inhibition of rat recombinant nNOS expressed in Saccharomyces cerevisiae assessed as conversion of [gamma-14C]L-arginine to [14C]L-citrulline at 100 uM by radioactive assay relative to control. Also on record: scale not given: the % may be the effect or the level left. The procedure, abridged:
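Purified enzymes: rat nNOS from S. cerevisiae, murine iNOS and bovine eNOS from E. coli. Reaction 5 min at 37 °C in 50 mM Hepes pH 7.4 with DTT, 1 mM NADPH, H4B, FAD, FMN, [14C]L-arginine (2.5 µM L-arginine) and 100 µM compound in 1% DMSO. nNOS/eNOS also got 1 mM CaCl2 and CaM, which iNOS lacked. [14C]citrulline isolated on Dowex and counted by scintillation; % of DMSO control, n=3.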

Sequence of Nitric oxide synthase 1 (Rattus norvegicus) (P29476 whole entry): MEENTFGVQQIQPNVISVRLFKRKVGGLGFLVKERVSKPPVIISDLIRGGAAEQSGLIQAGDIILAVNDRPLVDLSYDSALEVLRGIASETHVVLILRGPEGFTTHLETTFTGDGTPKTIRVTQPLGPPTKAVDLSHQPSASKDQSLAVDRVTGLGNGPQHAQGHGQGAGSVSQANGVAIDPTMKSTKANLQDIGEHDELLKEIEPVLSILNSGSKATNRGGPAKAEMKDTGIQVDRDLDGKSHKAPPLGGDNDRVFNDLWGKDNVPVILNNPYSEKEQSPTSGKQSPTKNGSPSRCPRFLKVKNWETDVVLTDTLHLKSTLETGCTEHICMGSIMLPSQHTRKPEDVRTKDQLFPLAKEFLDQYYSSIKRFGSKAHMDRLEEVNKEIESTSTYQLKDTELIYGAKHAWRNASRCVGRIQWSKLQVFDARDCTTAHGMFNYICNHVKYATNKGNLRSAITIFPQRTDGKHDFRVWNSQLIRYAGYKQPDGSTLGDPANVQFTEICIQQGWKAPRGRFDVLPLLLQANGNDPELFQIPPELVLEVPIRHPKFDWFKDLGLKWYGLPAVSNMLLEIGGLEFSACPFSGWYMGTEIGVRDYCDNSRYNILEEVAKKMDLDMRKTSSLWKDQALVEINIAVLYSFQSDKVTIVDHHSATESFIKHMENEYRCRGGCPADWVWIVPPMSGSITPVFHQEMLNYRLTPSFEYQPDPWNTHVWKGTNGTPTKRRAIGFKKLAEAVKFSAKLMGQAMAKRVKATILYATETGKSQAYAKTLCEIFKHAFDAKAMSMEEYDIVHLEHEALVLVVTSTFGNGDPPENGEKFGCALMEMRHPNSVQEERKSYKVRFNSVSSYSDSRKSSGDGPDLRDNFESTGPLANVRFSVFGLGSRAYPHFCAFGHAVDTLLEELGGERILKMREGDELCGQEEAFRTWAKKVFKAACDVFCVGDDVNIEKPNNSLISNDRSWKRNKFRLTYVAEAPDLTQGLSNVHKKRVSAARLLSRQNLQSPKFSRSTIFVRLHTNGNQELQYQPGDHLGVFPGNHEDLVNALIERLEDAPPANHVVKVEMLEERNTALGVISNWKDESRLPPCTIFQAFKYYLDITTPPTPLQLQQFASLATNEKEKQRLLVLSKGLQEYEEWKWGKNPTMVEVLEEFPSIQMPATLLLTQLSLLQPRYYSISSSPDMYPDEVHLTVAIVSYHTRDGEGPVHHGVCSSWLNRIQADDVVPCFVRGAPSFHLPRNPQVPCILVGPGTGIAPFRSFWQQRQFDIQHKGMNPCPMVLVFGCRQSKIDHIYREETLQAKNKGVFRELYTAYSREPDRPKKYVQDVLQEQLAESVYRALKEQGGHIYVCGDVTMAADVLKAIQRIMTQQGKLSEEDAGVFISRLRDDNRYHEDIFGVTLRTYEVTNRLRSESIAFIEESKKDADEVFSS
Sequence of Nitric oxide synthase, inducible (Homo sapiens) (P35228 whole entry): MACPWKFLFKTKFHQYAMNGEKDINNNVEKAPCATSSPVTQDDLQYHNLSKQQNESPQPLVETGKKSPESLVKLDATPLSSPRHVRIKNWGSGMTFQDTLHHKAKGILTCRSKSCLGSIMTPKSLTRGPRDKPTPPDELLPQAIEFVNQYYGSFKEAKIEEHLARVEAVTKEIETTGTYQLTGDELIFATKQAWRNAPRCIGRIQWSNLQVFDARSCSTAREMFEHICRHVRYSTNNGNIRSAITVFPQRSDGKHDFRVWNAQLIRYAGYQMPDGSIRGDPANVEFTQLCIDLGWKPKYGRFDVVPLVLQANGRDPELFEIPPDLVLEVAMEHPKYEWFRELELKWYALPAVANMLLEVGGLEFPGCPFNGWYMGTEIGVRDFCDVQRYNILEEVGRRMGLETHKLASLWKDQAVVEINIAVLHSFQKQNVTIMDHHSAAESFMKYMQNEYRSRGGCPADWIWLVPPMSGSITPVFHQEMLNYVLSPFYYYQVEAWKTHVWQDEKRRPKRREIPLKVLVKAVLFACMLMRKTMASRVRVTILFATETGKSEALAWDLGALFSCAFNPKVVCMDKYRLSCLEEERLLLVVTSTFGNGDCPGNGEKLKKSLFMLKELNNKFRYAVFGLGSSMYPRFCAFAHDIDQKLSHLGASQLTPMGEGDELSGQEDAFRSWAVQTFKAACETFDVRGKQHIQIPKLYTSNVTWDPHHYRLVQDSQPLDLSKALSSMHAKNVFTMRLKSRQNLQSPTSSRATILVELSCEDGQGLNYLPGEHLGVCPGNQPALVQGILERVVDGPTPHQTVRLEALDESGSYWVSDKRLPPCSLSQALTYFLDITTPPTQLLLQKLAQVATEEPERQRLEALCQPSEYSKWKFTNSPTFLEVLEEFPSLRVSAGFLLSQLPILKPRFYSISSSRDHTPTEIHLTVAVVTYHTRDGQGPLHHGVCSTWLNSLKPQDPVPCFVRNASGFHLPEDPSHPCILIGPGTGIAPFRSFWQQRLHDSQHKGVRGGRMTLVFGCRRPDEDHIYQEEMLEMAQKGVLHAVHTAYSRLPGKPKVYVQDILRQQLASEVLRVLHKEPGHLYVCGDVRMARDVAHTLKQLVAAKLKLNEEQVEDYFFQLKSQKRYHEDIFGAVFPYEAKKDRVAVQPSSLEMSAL

Consider `O=C(c1ccc(Br)cc1)C1CN=C2C=CC=CN2C1` (centres undefined), for which the Activity in experiment [1] turned out to be 110%; in experiment [2], 85%.
In the case of `CC1=CC=CC2=NCC(C(=O)c3ccc(C)cc3)CN12.[O-][Cl+3]([O-])([O-])O` (centres undefined), the Activity in experiment [3] worked out at 76%.
Regarding `COc1ccc(-c2ccc(C(=O)C3CN=C4C=C(C)C=CN4C3)cc2)cc1.Cl` (centres undefined), the Activity in experiment [1] turned out to be 49%; in experiment [2], 57%; in experiment [3], 29%.
In the case of `O=C(c1ccc2ccccc2c1)C1CN=C2C=CC=CN2C1` (centres undefined), the results for the Activity in experiment [1] and in experiment [2] were 93% and 60%, respectively.
`CC1=CC2=NCC(C(=O)c3ccc4ccccc4c3)CN2C=C1` (centres undefined): the Activity stood at 47% in experiment [1] and 60% in experiment [2].
On the same counts, the results for `CC1=CC2=NCC(C(=O)c3ccc(Br)cc3)CN2C=C1` (centres undefined) are 69% and 73%.
With `COc1ccc(C(=O)C2CN=C3C=CC=C(C)N3C2)cc1OC.[O-][Cl+3]([O-])([O-])O` (centres undefined), the Activity in experiment [3] was 100%.
With `CC1=CC2=NCC(C(=O)c3ccc(F)cc3)CN2C=C1` (centres undefined), the Activity in experiment [1] was 78%; in experiment [2], 77%.
For the compound `CC1=CC2=NCC(C(=O)c3ccc4cc(C)ccc4c3)CN2C=C1.[O-][Cl+3]([O-])([O-])O` (centres undefined), the Activity is 103% in experiment [1], 11% in experiment [2] and 69% in experiment [3].
`CC1=CC2=NCC(C(=O)c3ccccc3)CN2C=C1` (centres undefined): the results for the Activity in experiment [1] and in experiment [2] were 63% and 72%, respectively.
On to `CC1=CC2=NCC(C(=O)c3ccc(-c4ccc(Br)cc4)cc3)CN2C=C1.[O-][Cl+3]([O-])([O-])O` (centres undefined), for which the Activity was determined as 120% in experiment [1], 17% in experiment [2] and 10% in experiment [3].
As to `COc1ccc(C(=O)C2CN=C3C=C(C)C=CN3C2)cc1F.[O-][Cl+3]([O-])([O-])O` (centres undefined), the Activity in experiment [1] was 102%; in experiment [2] it was 84%; in experiment [3], 69%.
As for `CC1=CC2=NCC(C(=O)c3ccc(OCc4ccc(Br)cc4)cc3)CN2C=C1.Cl` (centres undefined), the Activity in experiment [1] came out at 83%; in experiment [2], 16%; in experiment [3], 62%.
For `CCSC(=N)N`, the Activity in experiment [1] is 6%; in experiment [2], 37%.
Regarding `CC1=CC2=NCC(C(=O)c3ccc(Cl)cc3)CN2C=C1` (centres undefined), the figures for the Activity in experiment [1] and in experiment [2] were 50% and 7%, respectively.
For `CC1=CC2=NCC(C(=O)c3ccc(OCc4ccc(C#N)cc4)cc3)CN2C=C1.[O-][Cl+3]([O-])([O-])O` (centres undefined), the Activity was found to be 105% in experiment [1], 78% in experiment [2] and 60% in experiment [3].
As to `CC1=CC=CC2=NCC(C(=O)c3ccc4ccccc4c3)CN12` (centres undefined), the figures for the Activity in experiment [1] and in experiment [2] were 89% and 75%, respectively.
`CC1=CC2=NCC(C(=O)c3ccc4cc(C)ccc4c3)CN2C(C)=C1.[O-][Cl+3]([O-])([O-])O` (centres undefined): the Activity in experiment [1] was determined as 83%; in experiment [2] it was 86%; in experiment [3], 55%.
As to `CC1=CC=CC2=NCC(C(=O)c3ccc(Br)cc3)CN12` (centres undefined), the Activity in experiment [1] was 93%; in experiment [2] it was 86%.
Consider `CC1=CC2=NCC(C(=O)c3ccc(-c4ccc(C#N)cc4)cc3)CN2C=C1.Cl` (centres undefined), for which the results for the Activity in experiment [1], in experiment [2] and in experiment [3] were 55%, 55% and 43%, respectively.
In the case of `COc1ccc2cc(C(=O)C3CN=C4C=C(C)C=CN4C3)ccc2c1` (centres undefined), the Activity stood at 88% in experiment [1] and 98% in experiment [2].
For the compound `O=C(c1ccc(Cl)c(Cl)c1)C1CN=C2C=CC=CN2C1.[O-][Cl+3]([O-])([O-])O` (centres undefined), the Activity turned out to be 105% in experiment [1], 89% in experiment [2] and 87% in experiment [3].
`N=C(NCCC[C@H](N)C(=O)O)N[N+](=O)[O-]`: the Activity in experiment [1] worked out at 48%; in experiment [2] it was 25%; in experiment [3], 2%.
Consider `CC1=CC=CC2=NCC(C(=O)c3ccc(F)cc3)CN12.[O-][Cl+3]([O-])([O-])O` (centres undefined), for which the results for the Activity in experiment [1], in experiment [2] and in experiment [3] were 88%, 77% and 83%, respectively.
The like results for `CC1=CC2=NCC(C(=O)c3ccc(OCc4ccc(Cl)cc4)cc3)CN2C=C1.[O-][Cl+3]([O-])([O-])O` (centres undefined) were, in that order, 94%, 8% and 49%.
`CCCNC(=N)NCCC[C@H](N)C(=O)O`: the Activity in experiment [1] is 95%; in experiment [2], 96%.
Take `CC1=CC2=NCC(C(=O)c3ccc(-c4ccccc4)cc3)CN2C=C1` (centres undefined): the results for the Activity in experiment [1] and in experiment [2] were 17% and 8%, respectively.
For the compound `CC1=CC2=NCC(C(=O)c3ccc(-c4ccc(Br)cc4)cc3)CN2C(C)=C1` (centres undefined), the Activity was 89% in experiment [1], 15% in experiment [2] and 58% in experiment [3].
As to `CC(=N)NCc1cccc(CN)c1`, the Activity was found to be 5% in experiment [1] and 105% in experiment [2].

These data come from ChEMBL document CHEMBL1152488, “Synthesis and evaluation of pyrido[1,2-a]pyrimidines as inhibitors of nitric oxide synthases” (Eur J Med Chem, 2009).
